The subject of experiment [1] is MCF7. The experiment in a line: Cytotoxicity against human MCF7 cells assessed as reduction in cell viability at 2 uM after 24 hrs by MTT assay. It counts as functional, cell-based.
Experiment [2] has as its system MCF7. The experiment in a line: Cell cycle arrest in human MCF7 cells assessed as accumulation at G0 phase at 10 uM after 24 hrs using propidium iodide staining based flow cytometric analysis (reference value: 1.27 +/- 0.08 %). It counts as functional. Background: Flow cytometry measures light scatter and fluorescence of single cells or particles in a stream.
For experiment [3], the system named is MCF7. The experiment in a line: Cell cycle arrest in human MCF7 cells assessed as accumulation at G0/G1 phase at 4 uM after 24 hrs using propidium iodide staining based flow cytometric analysis. It counts as functional. In short, it runs like this:
(§1)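 MCF-7 cells were seeded at 5 × 10^5 per 60 mm dish and grown for 24 h, then exposed to 4 µM compound for 24 h. Cells were trypsinized, fixed in ice-cold 70% ethanol at 4 °C for 30 min and treated with 1 mg/ml RNase at 37 °C for 30 min. They were stained with propidium iodide/citrate/Triton X-100, and DNA content was read on 20,000 events by flow cytometry. Three independent repeats.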

Experiment [4] has as its system MCF7. Kind of experiment: Cell cycle arrest in human MCF7 cells assessed as accumulation at S phase at 10 uM after 24 hrs using propidium iodide staining based flow cytometric analysis (reference value: 12.92 +/- 1 %). It counts as functional.
Experiment [5] deals with MCF7. Kind of experiment: Cell cycle arrest in human MCF7 cells assessed as accumulation at G1 phase at 10 uM after 24 hrs using propidium iodide staining based flow cytometric analysis (reference value: 47.64 +/- 1.49 %). It counts as functional.
For experiment [6], the system named is MCF7. Kind of experiment: Cell cycle arrest in human MCF7 cells assessed as accumulation at G2/M phase at 10 uM after 24 hrs using propidium iodide staining based flow cytometric analysis (reference value: 38.15 +/- 1.068 %). It counts as functional.
The test system of experiment [7] is MCF7. Kind of experiment: Induction of cell cycle arrest at G1 phase in human MCF7 cells at 4 uM after 24 hrs using propidium iodide staining based flow cytometric analysis. It counts as functional. Summed up:
as §1

Experiment [8] is described as follows: Anticancer activity against human Gurav cells by SRB method. It counts as functional. Summed up: (§2)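 Growth inhibition over a panel of human cancer lines (lung, ovarian, oral, colon, prostate, cervix, breast). Value is the 50% growth-inhibition concentration, reported as the mean ± standard error of the mean of three determinations.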
For orientation: The SRB assay estimates cell density from bound dye.

The subject of experiment [9] is HOP-62. The experiment in a line: Anticancer activity against human HOP62 cells by SRB method. It counts as functional. Summed up:
as §2

Experiment [10] in a line: Anticancer activity against human DWD cells by SRB method. It counts as functional. Summed up:
as §2

Experiment [11] concerns SiHa. The experiment in a line: Anticancer activity against human SiHa cells by SRB method. Format: functional. In short, it runs like this:
as §2

The test system of experiment [12] is A549. The experiment in a line: Anticancer activity against human A549 cells by SRB method. It counts as functional. In short, it runs like this: as §2
In experiment [13] the test system is PC-3. Kind of experiment: Anticancer activity against human PC3 cells by SRB method. Format: functional. Summed up: as §2
The subject of experiment [14] is A2780. Kind of experiment: Anticancer activity against human A2780 cells by SRB method. It counts as functional. In short, it runs like this: as §2
Experiment [15] has as its system MCF7. Kind of experiment: Anticancer activity against human MCF7 cells by SRB method. Format: functional. Summed up:
as §2

Experiment [16] deals with ZR-75-1. The experiment in a line: Anticancer activity against human ZR-75-1 cells by SRB method. It counts as functional. In short, it runs like this:
as §2

Experiment [17] concerns COLO 205. Kind of experiment: Anticancer activity against human COLO205 cells by SRB method. It counts as functional. In short, it runs like this: as §2
For experiment [18], the system named is KB. Kind of experiment: Anticancer activity against human KB cells by SRB method. It counts as functional. In short, it runs like this: as §2

Molecules are shown by their SMILES. Active and inactive are the calls of the source. The calls are words filed in the database; no cut-off is given here.

As for `COc1cc2c(cc1OCc1ccccc1)N=C[C@@H]1C[C@H](n3cc(COc4ccc(/C=C/C(=O)c5ccccc5O)cc4OC)nn3)CN1C2=O`, the outcome in [1] was inactive. Moreover, the Activity in [2] was found to be 5.21%; in [3], 59.79%; in experiment [4], 6.65%; in [5], 54.61%; in experiment [6] it was 32.06%. In experiment [7], the result was Active.

On to `COc1cc(/C=C/C(=O)c2ccccc2O)ccc1OCCCCCn1cc(COc2cc3c(cc2OC)C(=O)N2CCC[C@H]2C=N3)nn1`, for which the GI50 in experiment [8] was 160 nM; in experiment [9], 2560 nM; in experiment [10], 2300 nM; in experiment [11], 2710 nM; in experiment [12], 170 nM; in experiment [13] it was 2040 nM. For the same molecule, the GI50 in [14] stood at 140 nM; in experiment [15] it was 2100 nM; in experiment [16], 170 nM; in experiment [17], 140 nM; in experiment [18] it was 180 nM. Further, the outcome in experiment [1] was inactive. In addition, the Activity turned out to be 7.81% in [2]; 56.23% in experiment [3]; 9.89% in [4]; 46.39% in experiment [5]; 35.88% in experiment [6]. In [7], the result was Active.

In the case of `COc1cc(/C=C/C(=O)c2cc(Cl)ccc2O)ccc1OCCCCn1cc(COc2cc3c(cc2OC)C(=O)N2CCC[C@H]2C=N3)nn1`, the GI50 in experiment [8] is 1660 nM; in experiment [9], 2500 nM; in experiment [10], < 170 nM; in [12], 190 nM; in experiment [13], 160 nM; in [14], 130 nM. Besides, the GI50 in [15] is 160 nM; in experiment [16], 190 nM; in [17], < 100 nM; in experiment [18], 2660 nM. For the same molecule, the result in [1] was inactive. The Activity in experiment [2] worked out at 10.51%; in experiment [3], 61.38%; in experiment [4] it was 7.74%; in [5], 50.63%; in experiment [6], 31.07%. The outcome in [7] was Active.

Turning to `COc1cccc2c1C(=O)c1c(O)c3c(c(O)c1C2=O)C[C@@](O)(C(=O)CO)C[C@@H]3O[C@H]1C[C@H](N)[C@H](O)[C@H](C)O1` [DOXORUBICIN], the GI50 in [8] amounted to 170 nM; in experiment [9], 140 nM; in experiment [10], 100 nM; in experiment [11], 170 nM; in experiment [14], 160 nM; in experiment [15] it was 170 nM. Moreover, the GI50 in experiment [17] came to 140 nM; in [18], 170 nM.

Turning to `COc1cc2c(cc1OC)C(=O)N1C[C@@H](n3cc(COc4ccc(/C=C/C(=O)c5ccccc5O)cc4OC)nn3)C[C@H]1C=N2`, the GI50 turned out to be 2510 nM in experiment [8]; 2700 nM in experiment [10]; 2780 nM in experiment [12]; 2230 nM in [13]; 150 nM in experiment [14]; 2350 nM in experiment [15]. In experiment [17], this molecule gave a GI50 of 110 nM. Besides, the result in [1] was inactive. The Activity is reported as 5.19% in [2]; 55.24% in experiment [3]; 8.71% in experiment [4]; 50.9% in experiment [5]; 35.19% in experiment [6]. Moreover, in [7], the outcome was Active.

For the molecule `COc1cc(/C=C/C(=O)c2ccc(O)cc2)ccc1OCCCCn1cc(COc2cc3c(cc2OC)C(=O)N2CCC[C@H]2C=N3)nn1`, the GI50 in experiment [8] was 130 nM; in [9], 190 nM; in experiment [10], < 160 nM; in experiment [11], 2520 nM; in [12], < 150 nM; in experiment [13], 150 nM. For the same molecule, the GI50 came out at 110 nM in [14]; 160 nM in experiment [15]; 160 nM in [16]; 110 nM in experiment [17]; 160 nM in experiment [18].

As a reminder, the GI50 is the concentration at which growth is held to half of that of the control. High values mean lower sensitivity of the cells, low ones greater sensitivity of the cells.

The record behind these values is ChEMBL document CHEMBL1821554, “Synthesis and anticancer activity of chalcone-pyrrolobenzodiazepine conjugates linked via 1,2,3-triazole ring side-armed with alkane spacers” (2011).
